# Rows were chosen to be rich in hits. Some 3% of all compounds tested hit in one or more screens of this group.
# Rad51 HR inh: Rad51 (human) homologous recombination inhibition | hRad51 DNA strand exchange, fluorescence dequenching | 0.085% of 200,000 active | inhibition, % at 10 µM | Q06609;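 active = inhibition above 40% at the single screening dose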;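 also: 0% = DMSO control wells and 100% = blanks with heterologous ssDNA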
# Target sequence (Q06609 whole entry, looked up): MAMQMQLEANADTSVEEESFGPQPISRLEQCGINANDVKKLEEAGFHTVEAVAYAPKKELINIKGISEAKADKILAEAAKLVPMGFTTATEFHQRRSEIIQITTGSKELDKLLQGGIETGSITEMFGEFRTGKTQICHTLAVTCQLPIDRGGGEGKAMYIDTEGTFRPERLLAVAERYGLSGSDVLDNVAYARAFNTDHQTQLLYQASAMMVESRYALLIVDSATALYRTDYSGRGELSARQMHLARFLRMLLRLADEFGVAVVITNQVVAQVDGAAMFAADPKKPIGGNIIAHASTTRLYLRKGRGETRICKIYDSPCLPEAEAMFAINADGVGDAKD
#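 Assay system: Human Rad51 nucleoprotein filaments preassembled on unlabelled ssDNA | Reagent: Donor/quencher-labelled 47-bp dsDNA substrate | Doses: One concentration, 10 µM final | Times: 37 °C 15-min filament assembly, 30-min compound preincubation, 15-min exchange | Technique: Fluorescein emission 520 nm, excitation 485 nm | Benchmarks: Plate control and blank wells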
# PKD1 inh: PKD1 (human) kinase inhibition; Q15139; 0.056% of 200,000 active; PKD1 kinase fluorescence polarization assay; inhibition, % (no concentration beside the values); in the data active = inhibition above about 50%
# Cl transport mod: modulates chloride dependent transport by human KCC2 | AID 1456 | 2.2% of 190,000 active | B-score of Tl+ flux slope (higher = more flux/activation; lower = inhibition) at 10 µM | KCC2 cells, thallium flux FluoZin-2 fluorescence;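 active = thallium flux slope and its plate-corrected score both differing from the plate sample mean at a set confidence after two filtering rounds, in either direction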;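 also: slope of fluorescence scaled to starting intensity during 10 to 20 s after thallium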
# ROMK primary: modulates human ROMK potassium channel activity. P48048. Tet-inducible ROMK, thallium flux fluorescence; actives lie on both sides. B-score at 10 µM. 2% of 130,000 active. AID 1918;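 active = signal ratio slope over the read window, or its plate-corrected B-score, at least 3 SD from the plate mean, either direction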;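 also: B-score of the F/F0 ratio slope over 7 to 12 s after thallium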
# ROMK hit retest: retested hit modulating human ROMK potassium channel; 54% of 3,000 active; shares compounds with ROMK primary; normalized thallium flux (F/F0 slope) at 10 µM; ROMK thallium flux, fluorescence ratio; hits give low values;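 active = Flux at 10 µM at least 3 SD below or above vehicle control mean in one or both replicates; inconclusive = no clear call, values can overlap the other calls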
# * = called active by the depositor; ? = inconclusive; nt = not tested or not shown.
SMILES,Rad51 HR inh,PKD1 inh,Cl transport mod,ROMK primary,ROMK hit retest
Cc1cccc(NC(=O)C(C)OC(=O)c2ccccc2NS(=O)(=O)c2cc(C)c(C)c([N+](=O)[O-])c2)c1 (stereo not given),-1,-9,-0.85,-3*,0.061*
O=C(COC(=O)Cc1ccc(Cl)cc1)Nc1cc(S(=O)(=O)N2CCOCC2)ccc1N1CCCC1,-5,-7,-0.46,-4.3*,0.061*
CCOC(=O)CSc1ncnc2c1cnn2-c1ccccc1,12,-5,nt,-1.6,nt
CC1=Nc2cc(C(=O)NCCCOC(C)C)ccc2Sc2ccccc21,-8,-2,-1.5,2.9*,0.091
NC(=O)CC(NC(=O)Cc1ccc(Cl)cc1)c1ccc(NCc2ccccc2)c([N+](=O)[O-])c1 (stereo not given),-6,nt,0.67,nt,nt
COC(=O)c1ccccc1-c1ccc(/C=N/Nc2nc(N3CCCC3)nc(N3CCCC3)n2)o1,7,nt,-0.2,nt,?
CNc1cc(C)nc(-n2nc(C)cc2C)n1,-9,8,nt,-0.31,nt
COc1ccc(S(=O)(=O)N(C)c2ccc(C(=O)N3CCC(C(N)=O)CC3)cc2)cc1OC,-13,-4,0.045,-1.1,nt
CC(C)(C)c1ccc(C(=O)Nc2sc3c(c2C(=O)O)CCC3)cc1,13,-3,0.67,0.23,0.074
COC(=O)N/N=C/c1cc(C)n(-c2ccc(Br)cc2)c1C,16,nt,nt,nt,0.088
CCOC(=O)C1=C(N)OC(CCl)=C(C#N)C1c1ccsc1 (stereo not given),-5,-1,-0.19,-3.5*,0.06*
O=C1C=C(c2ccccc2)C(=O)N1Nc1ccccc1,-7,10,nt,-3.6*,0.061*
CN(C)C(=S)SCCn1c(N)nc(N(C)C)nc1=O,7,nt,0.24,nt,nt
CCC(C)NCCC(=O)Nc1ccc(Cl)c(S(=O)(=O)Nc2ccc(Cl)cc2)c1 (stereo not given),nt,-2,0.3,-4.1*,0.064*
Cc1ccc(NC(=O)C2CCN(S(=O)(=O)c3c(C)noc3/C=C/c3ccco3)CC2)nc1,-1,-7,0.55,-0.5,nt
COc1cc(/C=C/C(=O)OCC(=O)NC2CC2)cc(S(=O)(=O)N2CCc3ccccc32)c1OC,1,-4,-1.1,-18*,0.071
CC1=Nc2cc(C(=O)NCCCOC(C)C)ccc2Sc2ccc(C)cc21,5,-8,-0.83,4.3*,0.091
Cc1nn(-c2ccccc2)c(N2CCCC2)c1/C=N/NC(=O)c1cccc(S(=O)(=O)Nc2ccc(Cl)cc2)c1,-4,3,0.12,nt,0.087
COc1ccc(C(=O)C2CCCN(C(=O)c3noc4c3CCCC4)C2)cc1F (stereo not given),nt,5,-0.016,-0.68,nt
O=C1Nc2c(c(=O)[nH]c(=O)n2-c2ccc(F)cc2)C1(NS(=O)(=O)c1ccccc1)C(F)(F)F (stereo not given),-41,nt,1.8,1.4,nt
N#C/C(=C\c1ccc(C#N)cc1)C(=O)N1CCCC1,-5,-5,-0.085,-5.1*,0.04*
CC(C)C1CC(CCN2CCCCC2)(c2ccccc2)CCO1 (stereo not given),-19,-3,0.69,-0.32,nt
O=C1N(Cc2cccc(Cl)c2)C[C@@H]2C[C@@H](c3cccn3-c3cccnc3)N3CCC[C@@]123,-4,0,0.13,-2.7*,0.061*
O=C(OC(c1ccc(NS(=O)(=O)c2ccccc2)cc1)(C(F)(F)F)C(F)(F)F)c1ccccc1,-4,-8,-2.5,-4.5*,0.062*
CN(C)C(CNC(=O)c1ccc2c(=O)n(-c3ccccc3F)c(=S)[nH]c2c1)Cc1ccccc1 (stereo not given),-7,4,0.98,-1.7,nt
SMILES,Rad51 HR inh,PKD1 inh,Cl transport mod,ROMK primary,ROMK hit retest
S=C(NCc1ccc2c(c1)OCO2)NC1CC1,11,-1,0.016,-19*,0.089
Cc1cccc(-n2ccnc2CN2CCC(CO)(Cc3ccccc3)CC2)c1,17,nt,-1.4,nt,nt
O=C(O)CCS(=O)(=O)c1cccc2cccnc12,5,-3,nt,-0.34,nt
Cc1ncoc1C(=O)Nc1ccc(Oc2ccccc2)cc1,-4,-6,nt,-1.5,nt
Cc1cc(N2C(=O)C3C4CCC(C4)C3C2=O)no1 (stereo not given),nt,-6,0.19,-1.9,nt
CN(CC(=O)NCCN1CCN(Cc2ccccc2)CC1)S(=O)(=O)c1cccc2nsnc12,0,-10,nt,0.63,nt
COc1ccc(-c2noc(CSc3nnc(-c4ccncc4)n3-c3ccc(F)cc3)n2)cc1OC,2,-1,-0.36,nt,0.082
CNc1ccccc1C(=O)OCC(C)=O,2,-4,0.66,0.05,nt
Cc1ccccc1NS(=O)(=O)c1cc(S(C)(=O)=O)ccc1Cl,-5,1,nt,0.027,0.081
COc1ccc(C2CC(C(F)(F)F)n3ncc(C(=O)Nc4c(C)n(C)n(-c5ccccc5)c4=O)c3N2)cc1 (stereo not given),-7,-6,nt,-6.1*,0.076
CCCCOC(=O)Cn1c2ccc(OC)cc2c2nc3ccccc3nc21,-4,-1,0.17,-4.2*,0.056*
COc1ccc(/C=N/NC(=O)COc2cc(C)cc(C)c2)cc1COC(C)=O,12,7,nt,0.34,nt
CN(C)CCCN1C(=O)c2cccc3c([N+](=O)[O-])ccc(c23)C1=O,nt,8,-0.89,-4.8*,0.038*
CCC(NC(=O)NCc1ccc2c(c1)OCO2)(C(F)(F)F)C(F)(F)F,-2,-12,0.046,1.5*,0.086
COc1ccccc1N1CCN(CCCNC(=O)Nc2ccccc2)CC1,5,-3,0.076,-0.7,nt
CCC1(C)Cc2ccccc2C(=S)N1 (stereo not given),12,2,-0.086,0.45,nt
COc1ccc(N2CC(O)=C(c3nc4ccccc4s3)C2=N)cc1,-5,-4,-0.86,nt,nt
CCN(CC)S(=O)(=O)c1ccc(Cl)c(NC(=O)COC(=O)c2ccc(O)cc2)c1,5,-6,-0.97,-1.8,0.074
COc1ccc(S(=O)CC(=O)Nc2ccc(Cl)cc2Cl)cc1 (stereo not given),4,-1,0.014,0.35,nt
Cn1nc(C(F)(F)F)cc1C(=O)Nc1ccc(Cl)cc1,-9,nt,0.38,nt,0.082
Cc1cc2cc(CN(Cc3nnnn3C3CCCCC3)CC3CCCO3)c(=O)[nH]c2cc1C (stereo not given),-9,-4,-1.3,-5.7*,?
CCc1ccccc1NC(=S)NN,8,-7,-0.39,-1.2,nt
CC(=O)NCC(=O)OC(C)C(=O)Nc1ccc(C(C)=O)cc1 (stereo not given),1,-1,0.35,nt,0.075
CC(NC(=O)CSc1nnc(-c2cccc(S(=O)(=O)N3CCCCC3)c2)o1)C12CC3CC(CC(C3)C1)C2 (stereo not given),4,2,-0.4,-3.8*,0.066*
O=C(CSc1nnc(-c2ccco2)o1)c1ccc(F)c(F)c1,-4,10,-0.29,nt,nt
Cn1c(SCC(=O)N2CCc3ccccc32)nnc1-c1ccc(S(=O)(=O)N2CCCC2)cc1,2,3,0.4,1.5,nt
Cc1c(Nc2cc(N3CCOCC3)c3nonc3c2[N+](=O)[O-])c(=O)n(-c2ccccc2)n1C,-4,-4,0.28,0.69,nt
O=C1c2oc3ccc(F)cc3c(=O)c2C(c2ccc(F)cc2)N1CCCN1CCOCC1 (stereo not given),0,-6,0.23,nt,nt
Cn1c(-c2sc3cc(C(F)(F)F)cnc3c2-c2ccccn2)n[nH]c1=S,nt,-4,0.21,0.048,nt
CC(=O)Cc1nnn(-c2cc(C)on2)n1,10,nt,0.22,-0.24,nt
